Results gathered from unrelated publications.
Lines come from different studies, so protocols differ.
Effect on: cell growth or viability

| Structure (SMILES) | cell line | test | conditions | IC50 [µM] |
| --- | --- | --- | --- | --- |
| COc1cc([C@@H]2c3cc4c(cc3[C@@H](O[C@@H]3O[C@@H]5CO[C@@H](C)O[C@H]5[C@H](O)[C@H]3O)[C@H]3COC(=O)[C@H]23)OCO4)cc(OC)c1O | LN-229 | MTS | 72 h | 0.02 |
| O=C(NO)c1ccc(Cn2cnc3c(Nc4cccc([N+](=O)[O-])c4)ncnc32)cc1 | MOLT-4 | MTT | 72 h | 0.92 |
| FC(F)(F)c1ccc(-c2cc(CNc3cccc4cccnc34)on2)cc1 | LN-229 | MTS | 72 h | 51.8 |
| O=C(CSc1nc2ccccc2s1)N/N=C/c1ccc(OCC(=O)Nc2cccc(Cl)c2)cc1 | MOLT-4 | MTS | 72 h | 7.7 |
| CCn1cc(C=C(C#N)C(=O)c2c[nH]c3cc(OC)c(OC)cc23)c2ccccc21 | MIA PaCa-2 | MTT | 48 h | 13 |
| N#Cc1ccc(-c2cc(CNc3cccc4cccnc34)on2)cc1 | LN-229 | MTS | 72 h | 27.2 |
| NS(=O)(=O)c1ccc(-n2nc(C(=O)NN3C(=O)CCC3=O)cc2-c2ccccc2)cc1 | PaCa-2 | fluorescence | 48 h | 27.4 |
| N#Cc1ccc(-c2cc(COc3cc(C(F)(F)F)nc4ccccc34)on2)cc1 | LN-229 | MTS | 72 h | 23.9 |
| Cc1ncsc1-c1ccc([C@H](C)NC(=O)[C@@H]2C[C@@H](O)CN2C(=O)[C@@H](NC(=O)CCCCCCCS(=O)(=O)NC(=O)c2nc(N3CCc4cccc(C(=O)Nc5nc6ccccc6s5)c4C3)ccc2-c2cnn(CC34CC5CC(CC(C5)C3)C4)c2C)C(C)(C)C)cc1 | MOLT-4 | MTS | 48 h | 0.0037 |
| COc1ccc(C=NNC(=O)c2cc(-c3ccccc3)n(-c3ccc(S(N)(=O)=O)cc3)n2)cc1OC | PaCa-2 | fluorescence | 48 h | 20.5 |
| O=c1cc(OCc2cc(-c3ccc(C(F)(F)F)cc3)no2)c2ccccc2o1 | LN-229 | MTS | 72 h | > 100 |
| NS(=O)(=O)c1ccc(-n2nc(C(=O)NN3C(=O)c4ccccc4C3=O)cc2-c2ccccc2)cc1 | PaCa-2 | fluorescence | 48 h | 35.4 |
| c1ccc(-c2cc(CNc3cccc4cccnc34)on2)nc1 | LN-229 | MTS | 72 h | 22.8 |
| Cc1c(-c2ccc(N3CCc4cccc(C(=O)Nc5nc6ccccc6s5)c4C3)nc2C(=O)O)cnn1CC12CC3CC(C1)CC(C(=O)NCCCCCCCCNc1cccc4c1C(=O)N(C1CCC(=O)NC1=O)C4=O)(C3)C2 (stereo not drawn) | MOLT-4 | MTS | 48 h | 0.0041 |
| CCn1cc(/C=C(\C#N)C(=O)c2c[nH]c3ccccc23)c2ccccc21 | MIA PaCa-2 | MTT | 48 h | > 40 |
| NS(=O)(=O)c1ccc(-n2nc(C(=O)NN=Cc3ccccc3O)cc2-c2ccccc2)cc1 | PaCa-2 | fluorescence | 48 h | 10.9 |
| CCc1oc2cc(S(=O)(=O)Nc3ccc(S(=O)(=O)Nc4nccs4)cc3)ccc2c1C(=O)c1cc(Br)c(O)c(Br)c1 | T47D | MTT | 96 h | 62.2 |
| COc1cccc2c1C(=O)c1c(O)c3c(c(O)c1C2=O)C[C@@](O)(C(=O)CO)C[C@@H]3O[C@H]1C[C@H](N)[C@H](O)[C@H](C)O1 | Jurkat |  | 96 h | 0.0339 |
| Cc1ncsc1-c1ccc([C@H](C)NC(=O)[C@@H]2C[C@@H](O)CN2C(=O)[C@@H](NC(=O)CN2CCN(c3cc(-c4ccccc4O)nnc3N)CC2)C(C)(C)C)cc1 | LNCaP | ATP luminescence | 7 days | 0.0153 |
| O=C(NO)c1ccc(Cn2cnc3c(Nc4ccc(Br)cc4F)ncnc32)cc1 | MOLT-4 | MTT | 72 h | 0.53 |
| CN(C)C(=O)c1cc2cnc(Nc3ccc(-c4ccc5c(=O)cc(N6CCOCC6)oc5c4)cc3)nc2n1C1CCCC1 | NGP | ATP luminescence | 72 h | 0.21 |
| CCOc1ccc2[nH]cc(C(=O)C(C#N)=Cc3cn(CC)c4ccccc34)c2c1 | MIA PaCa-2 | MTT | 48 h | 5.8 |
| O=C(CSc1nc2ccccc2s1)N/N=C/c1ccc(OCC(=O)Nc2ccc(Br)cc2)cc1 | LN-229 | MTS | 72 h | 27.8 |
| Cc1ncsc1-c1ccc([C@H](CC(=O)NCCCCCCNC(=O)c2nc(N3CCc4cccc(C(=O)Nc5nc6ccccc6s5)c4C3)ccc2-c2cnn(CC34CC5CC(CC(C5)C3)C4)c2C)NC(=O)[C@@H]2C[C@@H](O)CN2C(=O)[C@@H](NC(=O)C2(C#N)CC2)C(C)(C)C)cc1 | MOLT-4 | MTS | 48 h | 0.117 |

| Structure (SMILES) | cell line | test | conditions | IC50 [µM] |
| --- | --- | --- | --- | --- |
| CC(C)C(=O)Nc1ccc([N+](=O)[O-])c(C(F)(F)F)c1 | LNCaP | MTS | 48 h | 99.9 |
| Cc1nc2c(n1CCCN1CCCCC1)C(=O)c1ccccc1C2=O | MIA PaCa-2 | MTT |  | 14.7 |
| O=C(CSc1nc2ccccc2s1)N/N=C/c1ccc(OCC(=O)Nc2ccc([N+](=O)[O-])cc2)cc1 | MOLT-4 | MTS | 72 h | > 100 |
| Nc1nnc(-c2ccccc2O)cc1N1CC2CCC(C1)N2c1ccnc(F)c1 | LNCaP | ATP luminescence | 7 days | > 1 |
| Nc1ccccc1NC(=O)c1ccc(Cn2cnc3c(Nc4ccc(Br)cc4F)ncnc32)cc1 | Jurkat | MTT | 72 h | 4.73 |
| CCCOc1ccc2[nH]cc(C(=O)C(C#N)=Cc3cn(C)c4ccccc34)c2c1 | MIA PaCa-2 | MTT | 48 h | 28.9 |
| NS(=O)(=O)c1ccc(-n2nc(-c3nnc(CCl)o3)cc2-c2ccccc2)cc1 | PaCa-2 | fluorescence | 48 h | 26.3 |
| Cc1c(-c2ccc(N3CCc4cccc(C(=O)Nc5nc6ccccc6s5)c4C3)nc2C(=O)NCCOCCOCCOCCO)cnn1CC12CC3CC(CC(C3)C1)C2 | MOLT-4 | MTS | 48 h | 0.0169 |
| FC(F)(F)c1ccc(-c2cc(COc3cc(C(F)(F)F)nc4ccccc34)on2)cc1 | LN-229 | MTS | 72 h | > 100 |
| CN1C(=O)C(=O)c2cc3c(c4c2c1cc1ccccc14)OCO3 | T47D | MTT | 75 h | 61 |
| COc1ccc(Nc2ncnc3c2ncn3Cc2ccc(C(=O)NO)cc2)cc1 | Jurkat | MTT | 72 h | 0.7 |
| CCn1cc(C=C(C#N)C(=O)c2c[nH]c3ccc(OC)cc23)c2ccccc21 | MIA PaCa-2 | MTT | 48 h | 15.5 |
| O=C(NO)c1ccc(Cn2cnc3c(Nc4ccc(Cl)cc4)ncnc32)cc1 | Jurkat | MTT | 72 h | 0.91 |
| O=C(CSc1nc2ccccc2s1)N/N=C/c1ccc(OCC(=O)Nc2cccc([N+](=O)[O-])c2)cc1 | LN-229 | MTS | 72 h | 24.2 |
| O=c1cc(OCc2cc(-c3ccc(Cl)cc3Cl)no2)c2ccccc2o1 | LN-229 | MTS | 72 h | > 100 |
| Cc1ncsc1-c1ccc([C@H](CC(=O)NCCCCCCCCNC(=O)c2nc(N3CCc4cccc(C(=O)Nc5nc6ccccc6s5)c4C3)ccc2-c2cnn(CC34CC5CC(CC(C5)C3)C4)c2C)NC(=O)[C@@H]2C[C@@H](O)CN2C(=O)[C@@H](NC(=O)C2(C#N)CC2)C(C)(C)C)cc1 | MOLT-4 | MTS | 48 h | 0.313 |
| CN(C)c1ccc(Nc2nc(-c3ccncc3)nc3c2CC(N)CC3)cc1 (stereo not drawn) | DU-145 | MTT |  | 11.5 |
| Cc1c(-c2ccc(N3CCc4cccc(C(=O)Nc5nc6ccccc6s5)c4C3)nc2C(=O)NCCOCCNc2cccc3c2C(=O)N(C2CCC(=O)NC2=O)C3=O)cnn1CC12CC3CC(CC(C3)C1)C2 (stereo not drawn) | MOLT-4 | MTS | 48 h | 0.0214 |
| CCn1cc(C=C(C#N)C(=O)c2c[nH]c3cc(OC)ccc23)c2ccccc21 | MIA PaCa-2 | MTT | 48 h | > 40 |
| Cc1ncsc1-c1ccc([C@H](C)NC(=O)[C@@H]2C[C@@H](O)CN2C(=O)[C@@H](NC(=O)CCCCCCCCCS(=O)(=O)NC(=O)c2nc(N3CCc4cccc(C(=O)Nc5nc6ccccc6s5)c4C3)ccc2-c2cnn(CC34CC5CC(CC(C5)C3)C4)c2C)C(C)(C)C)cc1 | MOLT-4 | MTS | 48 h | 0.0119 |
| Nc1ccccc1NC(=O)c1ccc(Cn2cnc3c(Nc4ccc(Cl)cc4)ncnc32)cc1 | Jurkat | MTT | 72 h | 13.5 |
| Cn1nnc2c(C(N)=O)ncn2c1=O | LN-229 | MTT |  | 6000 |
| N#CC(=Cc1cn(Cc2ccc(Cl)cc2)c2ccccc12)C(=O)c1c[nH]c2ccccc12 | MIA PaCa-2 | MTT | 48 h | 4.9 |
| Cc1c(-c2ccc(N3CCc4cccc(C(=O)Nc5nc6ccccc6s5)c4C3)nc2C(=O)O)cnn1CC12CC3CC(C1)CC(C(=O)NCCOCCNc1cccc4c1C(=O)N(C1CCC(=O)NC1=O)C4=O)(C3)C2 (stereo not drawn) | MOLT-4 | MTS | 48 h | 0.0516 |
